This is one part of a sample in which hits are shown more often than they occur.
Hep lipid drop: modulators of hepatic lipid droplet formation | AML12 mouse hepatocytes, oleate lipid droplets, BODIPY imaging | AID 1656 | hit rate 0.4% among 240,000 | inhibition, % at 6.5 µM;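 active = lipid droplet intensity inhibited by at least 50%, with more than 500 cells counted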
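Material – mouse AML12 hepatocyte cell line, fixed after treatment · Compound dosing – one dose, 6.5 µM compound · Times – compound with oleate, overnight · Measured by – Image-based BODIPY and DAPI two-channel analysis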
Redox H2O2 prof: compounds producing H2O2 with reducing agent – biochemical, NIH compound library profiling, artefact control for MLSCN library redox annotation, primary screen. activation, % at 10 µM. DTT-dependent redox cycling H2O2, phenol red/HRP absorbance; 100% = 100 µM peroxide control, 0% = buffer. hit rate 0.03% among 200,000;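 active = activation of at least 50% relative to the plate's high and low controls in the primary single-dose screen; inactive = activation below 50%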;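 also: compound incubated with DTT at 0.8 mM final as the reducing agent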
MPTP inh: permeability transition pore inhibition | isolated mouse mitochondria, Ca2+ swelling absorbance, 30 min | inhibition, % at 10 µM | hit rate 1.4% among 360,000 | AID 602449;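 active = inhibition of 50% or more, scaled per plate between neutral and stimulator controls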;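 also: 0% = DMSO wells given calcium and 100% = 1 mM EGTA wells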
Lmaj promast: reduces viability of Leishmania major promastigotes; inhibition, % at 10 µM; resazurin fluorescence viability; AID 1063; hit rate 9% among 200,000; in the data active = inhibition above about 50%;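 also: promastigotes grown with compound for 44 hours at 28 °C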
T cruzi inh: T. cruzi replication inhibition. hit rate 1.4% among 300,000. inhibition, % (test concentration not listed). T. cruzi beta-gal in NIH3T3, luminescence, 90 h;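 active = mean inhibition across valid replicates above about 55%, limit read from the data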;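 also: signal also drops with host cell toxicity which is not excluded here; 0% = plate median of DMSO wells and 100% = zero luminescence signal; higher percent means less beta-gal luminescence so fewer parasites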
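System: Mouse NIH/3T3 fibroblasts infected with β-gal-expressing T. cruzi Tulahuen C4 | Quantity: NIH/3T3 cells, 5,000 per well | Reagent: 5000 reporter trypomastigotes per well | Dosing: Compound pinned at 50 nL/well, DMSO | Schedule: 3 h host attachment, then at least 90 h co-culture | Detection: GalScreen luminescence, 60 min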
Active calls of the source: *; / = not tested or not shown.

SMILES | Hep lipid drop | Redox H2O2 prof | MPTP inh | Lmaj promast | T cruzi inh
CC1CCN(Cc2c(C(=O)N/N=C/c3cc(Cl)ccc3O)nnn2-c2nonc2N)CC1 | -133.9 | / | -0.5 | / | 60.6*
Cc1ccc(S(=O)(=O)c2c(N)n(Cc3ccco3)c3nc4ccccc4nc23)cc1 | / | -0.4 | 7.4 | 74.1* | 10.5
c1ccc(-c2nc(-n3ccnc3)nc(-n3ccnc3)n2)cc1 | -17.2 | 4.1 | 1.5 | 38.5 | 1.2
CCOc1cc(C(N)=O)cc(Cl)c1OCc1ccccc1 | -9.8 | -3.5 | 0.0 | 1.7 | -6.1
CCOC(=O)C1CCCN(CCC(=O)Nc2ccc3c(c2)CCC3)C1 (configuration not stated) | 1.6 | 1.2 | 2.9 | 89.5* | 8.0
CCNCc1cc(Br)c(OCC(=O)Nc2ccccc2)c(OC)c1 | -5.7 | 0.0 | -3.6 | 100.6* | 10.0
O=C(c1ccc(Cl)cc1)C1CCCN(Cc2ccc(Oc3ncccn3)cc2)C1 (configuration not stated) | -41.8 | 0.4 | 0.3 | 86.2* | 47.6
Cc1ccccc1OCC(O)CN1CCN(C)CC1 (configuration not stated) | 0.1 | -0.4 | 1.1 | -11.8 | 62.9*
O=C(CN1CCN(c2ccccc2)CC1)Nc1cccc(C(F)(F)F)c1 | 2.7 | -0.9 | -0.1 | -4.3 | 22.8
C/C(=N\NC(=O)c1cc2c(s1)CCC(C)C2)c1ccncc1 (configuration not stated) | -3.0 | -0.3 | 2.4 | 96.6* | 7.6
COc1cc(/C=C/C(=O)OCC(=O)N2CCc3ccccc3C2)ccc1O | -9.8 | 0.3 | 6.8 | 75.9* | -2.0
CN1CCN(CCOc2cccc(Cl)c2)CC1 | / | 0.6 | -1.4 | 10.1 | 35.9
Cc1nn2c(NCc3ccccn3)cc(C(C)(C)C)nc2c1-c1ccccc1 | -14.9 | / | -0.9 | / | 56.7*
Cc1ccc(C)c(N2CCN(C(=O)c3nn(C)c4c3CS(=O)(=O)c3ccccc3-4)CC2)c1 | 22.6 | / | -1.1 | / | 5.5
Cc1cc(C)c2c(N)c(C(=O)NCC3CCCCC3)sc2n1 | -17.5 | -0.1 | -1.0 | 76.9* | 33.3
CCC(C)NC(=O)c1c(N)n(/N=C/c2ccccn2)c2nc3ccccc3nc12 (configuration not stated) | / | 3.1 | 0.7 | 5.2 | 62.4*
Cc1ccc(SCCOCCN2CCOCC2)cc1 | -11.3 | / | -0.4 | / | 17.6
OCCC1CN(Cc2c(F)cccc2Cl)CCN1C1CCCCC1 (configuration not stated) | 1.4 | -0.2 | 0.5 | 52.8* | 2.9
CN1CCC(N2CCN(c3cccc(C(F)(F)F)c3)CC2)CC1 | -0.6 | -0.1 | -1.5 | 100.1* | 50.4
COc1ccc(S(=O)(=O)N2CCCCC2)cc1NC(=O)CSc1nccn1C | -15.0 | -1.6 | -0.1 | 98.8* | 11.2
C[C@H](CO)N1C[C@H](C)[C@@H](CN(C)C(=O)NC2CCCCC2)Oc2ccc(NC(=O)C3CCCCC3)cc2C1=O | / | / | 0.2 | / | /
NC(=O)COC(=O)c1ccccc1Nc1ccc(SC(F)F)cc1 | -0.5 | 0.0 | -0.2 | -7.2 | -3.6
Cc1ccc(OCc2ccc(C(=O)NN)o2)c([N+](=O)[O-])c1 | -23.1 | / | 3.4 | / | -6.9
CCCc1ccc(S(=O)(=O)NCc2nnc(SC)n2C)cc1 | -0.6 | / | -0.1 | / | 5.6
C=CCc1ccccc1OCCNCc1ccccc1 | 12.2 | -1.0 | -0.6 | 70.9* | 9.4
SMILES | Hep lipid drop | Redox H2O2 prof | MPTP inh | Lmaj promast | T cruzi inh
COc1ccc(CC(=O)N2CCN=C2SCc2ccc([N+](=O)[O-])cc2)cc1 | -2.0 | -1.5 | 1.1 | 76.2* | 13.1
CN1CCN(C(=S)NC(=O)c2ccc(C(C)(C)C)cc2)CC1 | 29.3 | -0.3 | 0.6 | -9.2 | -4.1
O=C(O)c1ccc(Cl)c(S(=O)(=O)Nc2cccc(C(=O)Nc3cccc(C(F)(F)F)c3)c2)c1 | 11.7 | -0.3 | 3.7 | -4.8 | -8.5
CCOC(=O)[C@H]1[C@H]2COc3ccc(Br)cc3[C@@H]2N2C(=O)CN(Cc3ccc(F)cc3)C(=O)[C@@]12C | / | / | -2.1 | / | /
Cn1cnnc1SCC(=O)Nc1cccc(S(=O)(=O)N2CCCCCC2)c1 | -11.2 | 0.4 | 0.2 | -3.3 | -3.5
O=C(NC(=S)NCCCN1CCOCC1)c1cccc2ccccc12 | -4.0 | -0.2 | 0.2 | 78.4* | -3.7
COC(=O)C1=CN(c2cc(C)cc(C)c2)C=C(C(=O)OC)C1c1cccc(F)c1 | -0.7 | / | 2.6 | / | 55.5*
S=C(Nc1ccc(Cl)cc1)N1CCN(C2CCCCC2)CC1 | / | -6.8 | 0.8 | 80.5* | -3.3
O=c1c2ccccc2c(C=Nc2cccc(S(=O)(=O)NCc3ccco3)c2)c(O)n1-c1ccc(Cl)cn1 | -3.4 | 0.6 | 1.6 | 51.0* | 30.7
c1cncc(CN2CCN(c3cc(-c4cnc5ccccc5c4)nc4ccnn34)CC2)c1 | / | / | -1.4 | / | /
COc1cccc(/C=N/NC(=O)c2ccc(CN3c4cccc5cccc(c45)S3(=O)=O)cc2)c1 | -2.4 | 0.8 | 0.0 | 82.1* | -4.4
Oc1c(Br)cc(Br)cc1/C=N/Nc1ccc(Cl)nn1 | -0.5 | / | 7.2 | / | 55.3*
O=C(CCN1C(=O)C2CC=CCC2C1=O)Nc1ccc(S(=O)(=O)N2CCCCC2)cc1 (configuration not stated) | / | / | -1.5 | / | /
CCOC(=O)c1sc2nc3c(SCCC#N)cc(C(=O)c4cc(F)ccc4O)cn3c(=O)c2c1C | 39.7 | 0.1 | 5.9 | 63.3* | -1.9
Cc1ccc(CN(C)C(=O)c2ccccc2NC(=O)c2ccccc2)o1 | / | / | 0.0 | / | /
CCC(Cc1ccccc1)NC(=O)C1CCN(S(=O)(=O)c2c(C)noc2C)CC1 (configuration not stated) | -1.1 | -3.2 | 0.6 | 92.3* | 0.9
COCC(=O)N1CCC(n2nccc2NC(=O)CCOc2ccccc2)CC1 | -16.0 | / | -1.9 | / | -5.7
Cc1ccccc1NC(=S)NC(C)C(c1ccccc1)N1CCN(C)CC1 (configuration not stated) | -10.8 | -0.3 | 1.8 | -0.7 | -12.9
OC(CNC1CCCCC1)COCCOc1ccc(Br)cc1 (configuration not stated) | -7.2 | -0.5 | 0.2 | 95.2* | 35.8
CC(OC(=O)Cn1cnc2c1c(=O)n(C)c(=O)n2C)C(=O)NC(C)c1ccc(Cl)cc1Cl (configuration not stated) | / | / | 2.3 | / | -10.3
CN1CCN(/N=C/c2ccc(-c3ccc([N+](=O)[O-])cc3Cl)o2)CC1 | -10.3 | 1.8 | 1.7 | 18.5 | 58.6*
COc1ccc(NC(=O)c2ccco2)cc1NC(=O)c1c(F)c(F)c(OC)c(F)c1F | -2.9 | -1.2 | -3.9 | -1.5 | -2.2
Cc1ccc(C(C[N+](=O)[O-])c2c(C)[nH]n(-c3ccccc3)c2=O)cc1 (configuration not stated) | -20.6 | -0.1 | 1.5 | 96.8* | -6.8
c1ccc(CNCC2COc3ccccc3O2)cc1 (configuration not stated) | 7.9 | 0.8 | -0.4 | 91.2* | -4.3
N#Cc1ccccc1Cn1cc(/C=N/Nc2ccc([N+](=O)[O-])cn2)c2ccccc21 | 21.7 | -0.2 | 1.7 | 11.2 | 64.4*
COc1ccc(-c2nc(N)nc(C(F)(F)F)c2-c2ccccc2OC)c(O)c1 | 6.7 | / | 1.2 | / | 3.2

Assay outcomes as filed in PubChem BioAssay.
